From ChEMBL document CHEMBL3856258, “Phosphonate-based irreversible inhibitors of human γ-glutamyl transpeptidase (GGT). GGsTop is a non-toxic and highly selective inhibitor with critical electrostatic interaction with an active-site residue Lys562 for enhanced inhibitory activity” (Bioorg Med Chem, 2016) come the findings set out here.

Active and inactive are the calls of the source. The rule behind the calls is not given here.

Data set [1] relates to Escherichia coli. The data set is described as follows: Inhibition of glutaminase activity of Escherichia coli asparagine synthetase B at 0.1 mM using L-glutamine as substrate after 30 to 120 mins in presence of L-glutamate dehydrogenase and NAD+. Put shortly: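 Enzyme (60 µg) preincubated at 30 °C with inhibitor in 100 mM Tris-HCl pH 7.5, 8 mM MgCl2, 100 mM NaCl, 0.5 mM DTT. Aliquots taken at 30 and 120 min. Glutaminase reaction: 100 mM EPPS pH 8, 20 mM L-Gln, 37 °C for 10 min, then TCA quench. Glutamate read as NADH via glutamate dehydrogenase in glycine–hydrazine pH 9 with ADP and NAD+.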

Data set [2] can be described thus: Cytotoxicity against CHL cells assessed as number of cells with numerical aberrations at 0.05 ug/ml preincubated for 6 hrs followed by 18 hrs incubation in fresh medium in absence of S9 fraction by Giemsa-staining-based microscopic analysis relative to control. The data set is classed as toxicity, cell-based, Cricetulus griseus. As to conditions: chinese hamster.

The nature of data set [3]: Cytotoxicity against CHL cells assessed as structural aberrations at 0.05 ug/ml after 24 hrs by Giemsa-staining-based microscopic analysis. The data set is classed as toxicity, cell-based, Cricetulus griseus. The following applies: chinese hamster.
Data set [4] can be described thus: Cytotoxicity against CHL cells assessed as chromatid gap at 0.05 ug/ml after 24 hrs by Giemsa-staining-based microscopic analysis. The data set is classed as toxicity, cell-based, Cricetulus griseus. The following applies: chinese hamster.
Data set [5] is described as follows: Cytotoxicity against CHL cells assessed as chromatid gap at 0.05 ug/ml preincubated for 6 hrs followed by 18 hrs incubation in fresh medium in absence of S9 fraction by Giemsa-staining-based microscopic analysis. The data set is classed as toxicity, cell-based, Cricetulus griseus. The following applies: chinese hamster.
Data set [6] in a line: Cytotoxicity against CHL cells assessed as number of cells with numerical aberrations at 0.05 ug/ml after 24 hrs by Giemsa staining-based microscopic analysis relative to control. The data set is classed as toxicity, cell-based, Cricetulus griseus. As to conditions: chinese hamster.
Data set [7] in a line: Cytotoxicity against CHL cells assessed as structural aberrations at 0.05 ug/ml preincubated for 6 hrs followed by 18 hrs incubation in fresh medium in absence of S9 fraction by Giemsa-staining-based microscopic analysis. The data set is classed as toxicity, cell-based, Cricetulus griseus. The following applies: chinese hamster.
Another data set concerns Escherichia coli K-12. Put plainly: Irreversible inhibition of Escherichia coli K-12 SH642 GGT using gamma-Glu-AMC as substrate assessed as association rate constant by […] analysis. Put shortly:
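GGT was purified from the periplasmic fraction of recombinant E. coli K-12 SH642. Hydrolytic activity was followed with γ-Glu-AMC as substrate. Irreversible inactivation was expressed as kon, the second-order rate constant for the inhibitor–enzyme reaction.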

The species named for the next data set is Homo sapiens. The data set is described as follows: Irreversible inhibition of human GGT using gamma-Glu-AMC as substrate assessed as association rate constant by […] analysis. Put shortly: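 The enzyme source was a commercial human GGT preparation carrying bovine serum albumin as stabilizer (GGT <1% of protein). Hydrolytic activity was followed with γ-Glu-AMC as substrate. Irreversible inactivation was expressed as kon, the second-order rate constant for the inhibitor–enzyme reaction.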

In data set [8] the test system is Salmonella typhimurium. The data set is described as follows: Genotoxicity in Salmonella typhimurium TA100 assessed as number of revertant colonies per plate at 1 ug/plate after 20 mins in presence of S9 fraction by Ames test (reference value: 142). As to conditions: salmonella enterica subsp. enterica serovar typhimurium. The data set is classed as toxicity, organism-based. In general terms: In the Ames test, an excess of revertant colonies over the control signals mutagenicity.

The test system of data set [9] is Salmonella typhimurium. The data set is described as follows: Genotoxicity in Salmonella typhimurium TA1537 assessed as number of revertant colonies per plate at 2 ug/plate after 20 mins in presence of S9 fraction by Ames test (reference value: 15). The data set is classed as toxicity, organism-based. The following applies: salmonella enterica subsp. enterica serovar typhimurium.

Data set [10] relates to Salmonella typhimurium. The data set is described as follows: Genotoxicity in Salmonella typhimurium TA1535 assessed as number of revertant colonies per plate at 2 ug/plate after 20 mins in presence of S9 fraction by Ames test (reference value: 13). The data set is classed as toxicity, organism-based. The following applies: salmonella enterica subsp. enterica serovar typhimurium.

Data set [11] deals with Salmonella typhimurium. Put plainly: Genotoxicity in Salmonella typhimurium TA98 assessed as number of revertant colonies per plate at 0.5 ug/plate after 20 mins in presence of S9 fraction by Ames test (reference value: 26). The data set is classed as toxicity, organism-based. As to conditions: salmonella enterica subsp. enterica serovar typhimurium.
Data set [12] relates to Escherichia coli. The data set is described as follows: Genotoxicity in Escherichia coli WP2uvrA assessed as number of revertant colonies per plate at 10 ug/plate after 20 mins in presence of S9 fraction by Ames test (reference value: 26). The data set is classed as toxicity. The following applies: s9, 20 min.
Data set [13] relates to Salmonella typhimurium. The data set is described as follows: Genotoxicity in Salmonella typhimurium TA98 assessed as number of revertant colonies per plate at 1 ug/plate after 20 mins in absence of S9 fraction by Ames test (reference value: 21). The data set is classed as toxicity, organism-based. As to conditions: salmonella enterica subsp. enterica serovar typhimurium.

Data set [14] has as its system Salmonella typhimurium. Put plainly: Genotoxicity in Salmonella typhimurium TA1537 assessed as number of revertant colonies per plate at 80 ug/plate after 20 mins in absence of S9 fraction by Ames test (reference value: 9). The data set is classed as toxicity, organism-based. As to conditions: salmonella enterica subsp. enterica serovar typhimurium.
The nature of data set [15]: Cytotoxicity against CHL cells assessed as chromatid gap at 20 ug/ml preincubated for 6 hrs followed by 18 hrs incubation in fresh medium in presence of S9 fraction by Giemsa-staining-based microscopic analysis. The data set is classed as toxicity, cell-based, Cricetulus griseus. The following applies: chinese hamster.
A short description of data set [16]: Cytotoxicity against CHL cells assessed as number of cells with numerical aberrations at 20 ug/ml preincubated for 6 hrs followed by 18 hrs incubation in fresh medium in presence of S9 fraction by Giemsa staining-based microscopic analysis relative to control. The following applies: chinese hamster. The data set is classed as toxicity, cell-based, Cricetulus griseus.

A short description of data set [17]: Cytotoxicity against CHL cells assessed as structural aberrations at 20 ug/ml preincubated for 6 hrs followed by 18 hrs incubation in fresh medium in presence of S9 fraction by Giemsa-staining-based microscopic analysis. The data set is classed as toxicity, cell-based, Cricetulus griseus. The following applies: chinese hamster.
Data set [18] can be described thus: Hydrolytic stability of the compound in D2O assessed as formation of monomethyl phosphonate and phenol at 23 degC up to 28 days by 31P NMR spectroscopy. The data set is classed as physicochemical. The following applies: 672 h.
Data set [19] is described as follows: Hydrolytic stability of the compound in D2O assessed as formation of monomethyl phosphonate and phenol at 23 degC after 28 days by 31P NMR spectroscopy. The data set is classed as physicochemical. The following applies: 672 h.

Consider `N[C@H](C(=O)O)[C@@H]1CC(Cl)=NO1`, for which the inhibition result in the data set with Escherichia coli [1] is “Active”.
As to `CO[C@@]12[C@H](COC(N)=O)C3=C(C(=O)C(C)=C(N)C3=O)N1C[C@@H]1N[C@@H]12` [MITOMYCIN], the Activity in [2] is reported as 2%; in [3], 40%; in data set [4], 0%; in [5], 3%; in data set [6] it was 0%; in [7] it was 40%.
`COP(=O)(CCC(N)C(=O)O)Oc1cccc(CCC(=O)O)c1` (mixture of isomers): the K with Escherichia coli K-12 was 71 M⁻¹ s⁻¹; in the data set filed under Homo sapiens, 7.7 M⁻¹ s⁻¹.
On to `Nc1ccc2cc3ccccc3cc2c1` [2-AMINOANTHRACENE], for which the Activity in the data set on Salmonella typhimurium [8] is on record as 694; in the data set with Salmonella typhimurium [9] it was 154; in the data set on Salmonella typhimurium [10], 299; in the data set on Salmonella typhimurium [11], 421; in the data set with Escherichia coli [12], 495.
In the case of `COP(=O)(CCC(N)C(=O)O)Oc1cccc(CC(N)=O)c1` (mixture of isomers), the values for the K with Escherichia coli K-12 and in the data set listed under Homo sapiens were 400 M⁻¹ s⁻¹ and 1.9 M⁻¹ s⁻¹, respectively.
For `O=[N+]([O-])c1ccc2c(c1)Cc1ccccc1-2` [2-NITROFLUORENE], the Activity in the data set on Salmonella typhimurium [13] is 442.
With `COP(=O)(CCC(N)C(=O)O)Oc1cccc(C(=O)O)c1` (mixture of isomers), the K came to 450 M⁻¹ s⁻¹ in the data set with Escherichia coli K-12 and 1.6 M⁻¹ s⁻¹ in the data set listed under Homo sapiens.
For `NC(CCP(=O)(Oc1ccccc1)Oc1cccc(CC(=O)O)c1)C(=O)O` (mixture of isomers), the K in the data set listed under Homo sapiens was found to be 40 M⁻¹ s⁻¹.
Regarding `CCOC(=O)Cc1cccc(OP(=O)(CCC(N)C(=O)O)OC)c1` (mixture of isomers), the values for the K in the data set with Escherichia coli K-12 and in the data set listed under Homo sapiens were 120 M⁻¹ s⁻¹ and 1.2 M⁻¹ s⁻¹, respectively.
`Nc1c2ccccc2nc2ccccc12` [AMINACRINE]: the Activity in the data set on Salmonella typhimurium [14] stood at 320.
On to `NC(CCP(=O)(Oc1ccccc1)Oc1ccccc1)C(=O)O` (racemic), for which the K with Escherichia coli K-12 was determined as 27.8 M⁻¹ s⁻¹; in the data set filed under Homo sapiens, 0.41 M⁻¹ s⁻¹.
Take `c1ccc2c(c1)cc1ccc3cccc4ccc2c1c34` [BENZO[DEF]CHRYSENE]: the Activity in data set [15] came to 6%; in data set [16], 1%; in data set [17], 46%.
Consider `COP(=O)(CCC(N)C(=O)O)Oc1ccc(C(=O)O)cc1` (mixture of isomers), for which the values for the K in the data set with Escherichia coli K-12 and in the data set listed under Homo sapiens were 3200 M⁻¹ s⁻¹ and 5.2 M⁻¹ s⁻¹, respectively.
For the compound `COP(=O)(CCC(N)C(=O)O)Oc1ccccc1` (stereo not drawn), the K stood at 120 M⁻¹ s⁻¹ in the data set on Escherichia coli K-12 and 0.4 M⁻¹ s⁻¹ in the data set listed under Homo sapiens.
In the case of `COP(=O)(CCC(N)C(=O)O)Oc1ccc(CC(=O)O)cc1` (stereo not drawn), the Stability result in data set [18] is recorded as “Stable”. In addition, the values for the K in the data set with Escherichia coli K-12 and in the data set listed under Homo sapiens were 210 M⁻¹ s⁻¹ and 0.33 M⁻¹ s⁻¹, respectively.
`COP(=O)(CCC(N)C(=O)O)Oc1cccc([N+](=O)[O-])c1` (mixture of isomers): the Stability entry in data set [19] was “Unstable”. Also, the K in the data set with Escherichia coli K-12 is 5100 M⁻¹ s⁻¹; in the data set listed under Homo sapiens it was 49 M⁻¹ s⁻¹.
